Data: ChEMBL document CHEMBL4311947, “Discovery of Novel Naphthylphenylketone and Naphthylphenylamine Derivatives as Cell Division Cycle 25B (CDC25B) Phosphatase Inhibitors: Design, Synthesis, Inhibition Mechanism, and in Vitro Efficacy against Melanoma Cell Lines” (J Med Chem, 2019)
Activity calls are given as the source filed them. The rule behind the calls is not given here.

Key:
[1] = molecular target: T1, M-phase inducer phosphatase 2 (Homo sapiens, UniProt P30305); assay: Uncompetitive inhibition of N-terminal His6-tagged human CDC25B (377 to 550 residues) expressed in Escherichia coli BL21(DE3) cells using OMFP as substrate by double reciprocal Lineweaver-Burk plot analysis
T1 sequence (P30305 whole entry): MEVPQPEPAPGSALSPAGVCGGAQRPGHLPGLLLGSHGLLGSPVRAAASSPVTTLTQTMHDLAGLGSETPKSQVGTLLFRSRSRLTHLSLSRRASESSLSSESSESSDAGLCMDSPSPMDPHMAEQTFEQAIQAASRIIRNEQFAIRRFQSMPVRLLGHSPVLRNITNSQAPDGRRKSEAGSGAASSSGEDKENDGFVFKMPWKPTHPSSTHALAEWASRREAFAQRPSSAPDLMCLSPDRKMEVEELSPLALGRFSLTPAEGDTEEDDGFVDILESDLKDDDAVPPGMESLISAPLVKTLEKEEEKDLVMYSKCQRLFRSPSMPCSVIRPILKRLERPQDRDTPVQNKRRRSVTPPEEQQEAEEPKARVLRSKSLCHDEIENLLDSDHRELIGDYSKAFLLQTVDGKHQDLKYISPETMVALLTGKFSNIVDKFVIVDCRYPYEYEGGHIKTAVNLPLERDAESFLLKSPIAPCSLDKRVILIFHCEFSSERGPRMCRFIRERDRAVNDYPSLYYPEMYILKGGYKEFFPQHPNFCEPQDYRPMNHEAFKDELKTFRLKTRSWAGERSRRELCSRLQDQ
Method in brief: (§1)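 Recombinant CDC25 form (15–25 nM) in 20 mM Tris-HCl pH 7.8, 0.5 mM TCEP, 1% (v/v) DMSO, with or without inhibitor. Reaction started with 0.5–25 µM OMFP; O-methylfluorescein formation followed continuously at 30°C (ex 485/em 530 nm). Initial rates (AU/min) analysed in Lineweaver-Burk plots for Vmax, KM and mechanism; Ki averaged from at least three independent experiments, only roughly estimated for mixed inhibition.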

[2] = molecular target: T2, M-phase inducer phosphatase 2 (Homo sapiens) (UniProt P30305); assay: Inhibition of N-terminal His6-tagged human CDC25B (377 to 550 residues) expressed in Escherichia coli BL21(DE3) cells assessed as reduction in Vmax using OMFP as substrate by double reciprocal Lineweaver-Burk plot analysis; method in brief: as §1
T2 sequence (whole entry): T1 sequence (P30305 whole entry)

A-375 [3] = assay: Induction of cell cycle arrest in human A375 cells assessed as increase in accumulation at subG1 phase at 10 uM after 16 hrs by propidium iodide staining based flow cytometric method; type: functional
Method in brief: (§2)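 Seeded at 3×10^5 cells/well for 24 h at 37°C, then exposed to 10 µM inhibitor or 0.5% (v/v) DMSO for 8 or 16 h. Trypsin-harvested, fixed in cold 70% ethanol at -20°C for 1 h, stained 30 min at 4°C with 50 µg/mL PI in non-lysis solution. Phase distribution (sub-G1, G0/G1, S, G2/M) read by FACScan; triplicate experiments, mean ± SE.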

A-375 [4] = assay: Induction of cell cycle arrest in human A375 cells assessed as decrease in accumulation at G0/G1 phase at 10 uM after 16 hrs by propidium iodide staining based flow cytometric method; type: functional; method in brief: as §2
A-375 [5] = assay: Induction of cell cycle arrest in human A375 cells assessed as increase in accumulation at G2/M phase at 10 uM after 16 hrs by propidium iodide staining based flow cytometric method; type: functional; method in brief: as §2
A2058 [6] = assay: Induction of cell cycle arrest in human A2058 cells assessed as increase in accumulation at subG1 phase at 10 uM after 16 hrs by propidium iodide staining based flow cytometric method; type: functional; method in brief: as §2
A2058 [7] = assay: Induction of cell cycle arrest in human A2058 cells assessed as decrease in accumulation at G0/G1 phase at 10 uM after 16 hrs by propidium iodide staining based flow cytometric method; type: functional; method in brief: as §2
A-375 [8] = assay: Induction of cell cycle arrest in human A375 cells assessed as increase in accumulation at G2/M phase at 10 uM after 8 hrs by propidium iodide staining based flow cytometric method; type: functional; method in brief: as §2
A-375 [9] = assay: Inhibition of colony formation in human A375 cells at 0.625 to 10 uM after 10 days by crystal violet staining based assay; type: functional, cell-based
Method in brief: (§3)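 Seeded in duplicate at 4×10^2 cells/well; after 2–3 days treated with 0.5% (v/v) DMSO or 0.625–10 µM inhibitor for 10 days at 37°C. Stained 1 h with 1% crystal violet in 50% ethanol; colonies of ≥50 cells counted, expressed as percentage, mean ± SE of at least three experiments.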

hTERT-BJ = assay: Cytotoxicity against human BJ-5ta cells at 10 uM measured up to 72 hrs by MTT assay; type: cell-based
Method in brief: (§4)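 Cells seeded at 4×10^4/well, treated 24 h after plating with inhibitor or 0.5% (v/v) DMSO vehicle for 24, 48 or 72 h. MTT added, 3 h at 37°C under 5% CO2, formazan solubilised, absorbance at 570 nm. Viability in arbitrary units, mean ± SE of at least three independent experiments versus control. Cells grown in DMEM/10% FBS at 37°C, 5% CO2; BJ-5ta cultured in 4:1 DMEM/Medium 199 with hygromycin B.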

A2058 [10] = assay: Inhibition of colony formation in human A2058 cells at 0.625 to 10 uM after 10 days by crystal violet staining based assay; type: functional, cell-based; method in brief: as §3
A2058 [11] = assay: Cytotoxicity against human A2058 cells at 2.5 uM after 72 hrs by MTT assay; type: functional, cell-based; method in brief: as §4
A2058 [12] = assay: Cytotoxicity against human A2058 cells at 5 uM after 48 hrs by MTT assay; type: functional, cell-based; method in brief: as §4
A2058 [13] = assay: Cytotoxicity against human A2058 cells at 50 uM after 48 hrs by MTT assay; type: functional, cell-based; method in brief: as §4
[14] = molecular target: T3, M-phase inducer phosphatase 1 (Homo sapiens, UniProt P30304); assay: Inhibition of N-terminal His6-tagged human CDC25A (336 to 508 residues) expressed in Escherichia coli BL21(DE3) cells using OMFP as substrate by double reciprocal Lineweaver-Burk plot analysis; method in brief: as §1
T3 sequence (P30304 whole entry): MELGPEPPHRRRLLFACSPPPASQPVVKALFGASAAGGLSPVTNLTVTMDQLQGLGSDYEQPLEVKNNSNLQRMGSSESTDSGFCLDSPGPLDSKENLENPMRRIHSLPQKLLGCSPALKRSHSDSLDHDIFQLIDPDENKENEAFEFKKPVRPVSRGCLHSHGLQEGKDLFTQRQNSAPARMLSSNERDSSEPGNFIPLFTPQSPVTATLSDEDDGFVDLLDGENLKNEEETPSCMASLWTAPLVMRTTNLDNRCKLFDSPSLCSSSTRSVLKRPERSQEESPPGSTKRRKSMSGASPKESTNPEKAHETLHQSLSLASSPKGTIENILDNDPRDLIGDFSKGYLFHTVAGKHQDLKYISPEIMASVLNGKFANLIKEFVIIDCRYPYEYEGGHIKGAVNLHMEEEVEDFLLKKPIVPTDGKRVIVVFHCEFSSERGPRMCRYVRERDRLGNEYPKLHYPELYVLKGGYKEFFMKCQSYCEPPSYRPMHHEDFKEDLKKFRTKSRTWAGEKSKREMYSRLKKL

- Ki [1]: 8.5 µM
- inhibition [2]: Active
- Ki [14]: 3 µM
SMILES: CCOC(=O)c1cccc(Nc2cc(OC)cc3ccccc23)c1
- Activity (A-375 [3]): Active
- Activity (A-375 [4]): Active
- Activity (A-375 [5]): inactive
- Activity (A2058 [6]): inactive
- Activity (A2058 [7]): Active
- Activity (A-375 [8]): Active
- inhibition (A-375 [9]): Active
- Activity (hTERT-BJ): Non-Toxic
- inhibition (A2058 [10]): Active
- Activity (A2058 [11]): Active
- Activity (A2058 [12]): Active
- Activity (A2058 [13]): Active
